Test results published in ChEMBL document CHEMBL1141487, “Alpha,Beta-cyclic-beta-benzamido hydroxamic acids: Novel oxaspiro[4.4]nonane templates for the discovery of potent, selective, orally bioavailable inhibitors of tumor necrosis factor-alpha converting enzyme (TACE)” (Bioorg Med Chem Lett, 2008).

Tests used:
[1] = target: Disintegrin and metalloproteinase domain-containing protein 17 (Sus scrofa, UniProt O77636)
[2] = target: 72 kDa type IV collagenase (Homo sapiens, UniProt P08253); test: Inhibition of MMP2
Chain of 72 kDa type IV collagenase (P08253 whole entry): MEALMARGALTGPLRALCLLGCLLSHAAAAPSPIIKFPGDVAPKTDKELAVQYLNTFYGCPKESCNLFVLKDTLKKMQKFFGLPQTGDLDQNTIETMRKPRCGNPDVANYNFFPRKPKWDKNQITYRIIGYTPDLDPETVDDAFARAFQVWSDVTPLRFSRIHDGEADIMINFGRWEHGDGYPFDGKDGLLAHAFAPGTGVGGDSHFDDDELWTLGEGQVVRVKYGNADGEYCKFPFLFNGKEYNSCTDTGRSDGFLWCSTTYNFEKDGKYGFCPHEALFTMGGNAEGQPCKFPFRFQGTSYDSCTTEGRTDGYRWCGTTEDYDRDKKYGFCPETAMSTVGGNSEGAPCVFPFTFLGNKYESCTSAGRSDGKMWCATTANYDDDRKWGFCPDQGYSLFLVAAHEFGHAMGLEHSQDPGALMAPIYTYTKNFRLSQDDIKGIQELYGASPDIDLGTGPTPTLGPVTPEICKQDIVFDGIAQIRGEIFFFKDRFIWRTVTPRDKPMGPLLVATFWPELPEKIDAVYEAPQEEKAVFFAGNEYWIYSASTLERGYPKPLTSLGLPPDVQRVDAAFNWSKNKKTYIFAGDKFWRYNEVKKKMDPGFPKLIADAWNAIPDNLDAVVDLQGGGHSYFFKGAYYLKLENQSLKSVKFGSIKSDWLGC

Blood = test: Inhibition of LPS-induced TNFalpha production in human whole blood; format: functional, tissue-based
[3] = Bioavailability in Sprague-Dawley rat at 5 mg/kg, po; format: ADME, organism-based; details: in vivo
Outline: (§1)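 Sprague–Dawley rats dosed 5 mg/kg iv and 5 mg/kg orally as n-in-1 cassette. Plasma levels measured by LC/MS/MS.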

[4] = Half life in Sprague-Dawley rat at 5 mg/kg, po; format: ADME, organism-based; set-up: dose 5 mg/kg, route oral; details: in vivo
Outline: as §1

[5] = Apparent permeability across human Caco-2 cells; format: ADME, cell-based
[6] = AUC in Sprague-Dawley rat at 5 mg/kg, po; format: ADME, organism-based; set-up: dose 5 mg/kg, route oral; details: plasma
Outline: as §1

[7] = Clearance in Sprague-Dawley rat at 5 mg/kg, iv; format: ADME, organism-based; set-up: dose 5 mg/kg, route intravenous; details: in vivo
Outline: as §1

[8] = Tmax in Sprague-Dawley rat at 5 mg/kg, po; format: ADME, organism-based; set-up: dose 5 mg/kg, route oral; details: in vivo
Outline: as §1

Interstitial collagenase = target: T1, Interstitial collagenase (Homo sapiens, UniProt P03956); test: Inhibition of MMP1
T1 sequence (P03956 whole entry): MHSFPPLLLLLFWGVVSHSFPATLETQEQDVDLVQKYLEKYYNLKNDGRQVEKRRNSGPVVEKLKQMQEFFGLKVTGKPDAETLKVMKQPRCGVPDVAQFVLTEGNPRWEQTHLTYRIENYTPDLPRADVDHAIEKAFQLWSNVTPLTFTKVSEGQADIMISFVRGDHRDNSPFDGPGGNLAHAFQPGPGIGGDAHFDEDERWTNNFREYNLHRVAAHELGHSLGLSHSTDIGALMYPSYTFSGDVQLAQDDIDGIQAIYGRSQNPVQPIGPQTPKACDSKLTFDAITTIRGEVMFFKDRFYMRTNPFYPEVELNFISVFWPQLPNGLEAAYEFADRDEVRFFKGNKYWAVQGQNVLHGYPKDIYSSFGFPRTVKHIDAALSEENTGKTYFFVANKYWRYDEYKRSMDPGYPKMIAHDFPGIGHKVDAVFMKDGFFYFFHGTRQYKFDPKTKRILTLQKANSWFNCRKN

[9] = Half life in Sprague-Dawley rat at 5 mg/kg, iv; format: ADME, organism-based; set-up: dose 5 mg/kg, route intravenous; details: in vivo
Outline: as §1

[10] = AUC in Sprague-Dawley rat at 5 mg/kg, iv; format: ADME, organism-based; set-up: dose 5 mg/kg, route intravenous; details: plasma
Outline: as §1

[11] = target: Matrix metalloproteinase-9 (Homo sapiens, UniProt P14780); test: Inhibition of MMP9
Chain of Matrix metalloproteinase-9 (P14780 whole entry): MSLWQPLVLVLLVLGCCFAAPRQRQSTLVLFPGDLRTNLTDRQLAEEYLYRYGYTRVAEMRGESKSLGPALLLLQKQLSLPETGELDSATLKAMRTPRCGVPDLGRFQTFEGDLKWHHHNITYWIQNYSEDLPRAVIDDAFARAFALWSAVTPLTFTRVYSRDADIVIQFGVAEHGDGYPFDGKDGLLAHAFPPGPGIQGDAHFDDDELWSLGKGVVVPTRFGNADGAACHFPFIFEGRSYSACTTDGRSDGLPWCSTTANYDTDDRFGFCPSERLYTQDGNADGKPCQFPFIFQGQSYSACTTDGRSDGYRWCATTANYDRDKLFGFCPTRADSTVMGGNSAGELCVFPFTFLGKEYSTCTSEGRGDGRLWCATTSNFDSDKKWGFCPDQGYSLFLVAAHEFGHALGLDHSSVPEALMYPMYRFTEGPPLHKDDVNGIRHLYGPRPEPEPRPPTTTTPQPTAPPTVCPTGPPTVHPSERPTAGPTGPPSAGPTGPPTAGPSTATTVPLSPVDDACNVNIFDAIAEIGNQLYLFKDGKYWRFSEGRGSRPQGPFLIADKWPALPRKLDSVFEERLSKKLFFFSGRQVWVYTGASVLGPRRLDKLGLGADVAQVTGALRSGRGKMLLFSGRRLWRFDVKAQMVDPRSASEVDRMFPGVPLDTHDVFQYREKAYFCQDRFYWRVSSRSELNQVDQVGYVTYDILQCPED

[12] = Volume of distribution at steady state in Sprague-Dawley rat at 5 mg/kg, iv; format: ADME, organism-based; set-up: dose 5 mg/kg, route intravenous; details: in vivo, read-out: Vdss
Outline: as §1

[13] = Oral bioavailability in Beagle dog; format: ADME, organism-based, Canis lupus familiaris; details: in vivo
Mus musculus = species: Mus musculus; test: Inhibition of LPS-induced TNFalpha production in mouse endotoxemia model after 1 hr; format: functional
Outline: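 Mice given lipopolysaccharide together with graded oral gavage doses of inhibitor at t = 0 h. Animals euthanized 1 h post-dose and whole blood taken by cardiac puncture. TNF-α measured in plasma. ED50 calculated from the dose–response.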

Chain of Disintegrin and metalloproteinase domain-containing protein 17 (O77636 whole entry, the tested form may be a part): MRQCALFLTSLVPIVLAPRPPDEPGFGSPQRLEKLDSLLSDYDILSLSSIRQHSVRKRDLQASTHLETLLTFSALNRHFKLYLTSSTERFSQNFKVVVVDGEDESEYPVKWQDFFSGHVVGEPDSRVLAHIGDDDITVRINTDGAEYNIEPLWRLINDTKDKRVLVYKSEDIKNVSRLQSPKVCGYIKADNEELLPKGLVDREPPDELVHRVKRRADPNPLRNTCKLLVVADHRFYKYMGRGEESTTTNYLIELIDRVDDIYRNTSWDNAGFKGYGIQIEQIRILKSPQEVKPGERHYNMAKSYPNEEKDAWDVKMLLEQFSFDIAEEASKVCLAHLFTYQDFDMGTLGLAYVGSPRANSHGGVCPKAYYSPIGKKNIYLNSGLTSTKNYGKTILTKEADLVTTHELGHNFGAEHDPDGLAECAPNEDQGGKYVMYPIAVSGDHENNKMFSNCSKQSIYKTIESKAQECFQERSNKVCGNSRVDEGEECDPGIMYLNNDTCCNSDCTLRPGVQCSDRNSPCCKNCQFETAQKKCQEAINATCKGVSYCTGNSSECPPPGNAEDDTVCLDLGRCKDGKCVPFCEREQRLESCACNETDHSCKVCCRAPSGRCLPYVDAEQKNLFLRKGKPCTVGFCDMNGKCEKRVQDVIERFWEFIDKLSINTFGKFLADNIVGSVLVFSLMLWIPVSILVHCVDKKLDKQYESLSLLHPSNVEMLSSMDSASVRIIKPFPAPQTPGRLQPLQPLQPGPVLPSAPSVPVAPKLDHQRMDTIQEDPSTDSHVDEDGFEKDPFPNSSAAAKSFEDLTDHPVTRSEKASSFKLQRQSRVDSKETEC

| Structure (SMILES) | IC50 [1] [nM] | Ki [2] [nM] | IC50 (Blood) [nM] | bioavailability [3] [%] | half-life [4] [h] | Papp [5] [×10⁻⁶ cm/s] | AUC [6] [µM·h] | clearance [7] [mL/min/kg] | Tmax [8] [h] | Ki (Interstitial collagenase) [nM] | half-life [9] [h] | AUC [10] [µM·h] | Ki [11] [nM] | Vd [12] [L/kg] | bioavailability [13] [%] | ED50 (Mus musculus) [mg/kg] |
| --- | --- | --- | --- | --- | --- | --- | --- | --- | --- | --- | --- | --- | --- | --- | --- | --- |
| Cc1cc(COc2ccc(C(=O)N[C@@H]3C[C@]4(CCCO4)C[C@@H]3C(=O)NO)cc2)c2ccccc2n1 | 1 | 1920 | 143 | 35 | 1.9 | 1.5 | 3.85 | 13.3 | 0.25 | > 4950 | 6.9 | 10.9 | 1250 | 1.4 |  |  |
| Cc1cc(COc2ccc(C(=O)N[C@@H]3C[C@@]4(CCCO4)C[C@@H]3C(=O)NO)cc2)c2ccccc2n1 | 1 | 1360 | 108 | 31 | 1.3 | 5.7 | 3.93 | 11.7 | 0.1 | > 4950 | 4.2 | 12.6 | 1450 | 0.3 | 68 | 1 |
